{"source": "ChEMBL document CHEMBL4610058", "about": "“Mariannamides A and B, new cyclic octapeptides isolated from Mariannaea elegans NBRC102301” (2020)", "key": {"Nakaseomyces glabratus": {"test_system": "Nakaseomyces glabratus", "experiment": "Antimicrobial activity against Candida glabrata IFM 40217 measured after 24 hrs by disc diffusion method", "format": "functional, organism-based", "outline": "(§1)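 Yeasts pre-cultured on YPD agar at 37 °C for 24 h, suspended in Mueller Hinton broth and adjusted to 0.5 McFarland. 6 mm discs carrying 2 µg compound (20 µL) laid on Mueller Hinton agar spread with the fungal suspension, then incubated 37 °C for 24 h. Zone diameter read including the disc. 5% DMSO discs as negative control. Triplicate.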"}, "[Candida] auris": {"test_system": "[Candida] auris", "experiment": "Antimicrobial activity against Candida auris JCM 15448 measured after 24 hrs by disc diffusion method", "format": "functional, organism-based", "details": "Candidozyma auris", "outline": "as §1"}, "[1]": {"test_system": "Meyerozyma guilliermondii", "experiment": "Antimicrobial activity against Candida guilliermondii TIMM 0260 measured after 24 hrs by disc diffusion method", "format": "functional, organism-based", "outline": "as §1"}, "Escherichia coli": {"test_system": "Escherichia coli", "experiment": "Antimicrobial activity against Escherichia coli U541 assessed as diameter of inhibition zone measured after 24 hrs by disc diffusion assay", "format": "functional", "outline": "(§2)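 Bacteria grown in Mueller Hinton broth at 37 °C for 24 h and adjusted to 0.5 McFarland. 6 mm paper discs loaded with 2 µg compound (20 µL) placed on Mueller Hinton agar spread with the suspension, then incubated 37 °C for 24 h. Inhibition-zone diameter measured including the disc. Blank 5% DMSO discs as negative control. Triplicate.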"}, "Staphylococcus aureus": {"test_system": "Staphylococcus aureus", "experiment": "Antimicrobial activity against methicillin-resistant Staphylococcus aureus N315 measured after 24 hrs by disc diffusion method", "format": "functional, organism-based", "outline": "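Disc diffusion on Müller Hinton agar. MRSA N315 grown in Müller Hinton broth at 37 °C for 24 h, then adjusted to McFarland 0.5. Sterile 6 mm paper discs loaded with 20 µL (2 µg) of compound. Incubation at 37 °C for 24 h. Read-out is inhibition zone diameter including the disc. Negative control was discs with 5% DMSO. Triplicate; mean ± S.E.M.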"}, "Enterococcus faecalis": {"test_system": "Enterococcus faecalis", "experiment": "Antimicrobial activity against Enterococcus faecalis JCM7783 measured after 24 hrs by disc diffusion method", "format": "functional, organism-based", "outline": "as §2"}, "Bacillus subtilis": {"test_system": "Bacillus subtilis", "experiment": "Antimicrobial activity against Bacillus subtilis HA101 measured after 24 hrs by disc diffusion method", "format": "functional, organism-based", "outline": "as §2"}, "Candida albicans": {"test_system": "Candida albicans", "experiment": "Antimicrobial activity against Candida albicans IFM 40213 measured after 24 hrs by disc diffusion method", "format": "functional, organism-based", "outline": "as §1"}, "Cryptococcus neoformans": {"test_system": "Cryptococcus neoformans", "experiment": "Antimicrobial activity against Cryptococcus neoformans IFM 40215 assessed as diameter of inhibition zone measured after 24 hrs by disc diffusion assay", "format": "functional", "outline": "as §1"}, "Candida parapsilosis": {"test_system": "Candida parapsilosis", "experiment": "Antimicrobial activity against Candida parapsilosis IFM 40218 measured after 24 hrs by disc diffusion method", "format": "functional, organism-based", "outline": "as §1"}, "C2C12 [2]": {"test_system": "C2C12", "experiment": "Upregulation of SIRT1 mRNA expression in mouse C2C12 cells at 50 uM measured after 24 hrs by qRT-PCR analysis relative to control", "format": "functional", "outline": "(§3)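 C2C12 seeded at 2×10^5 cells/well, grown to 90% confluence, then differentiated 2 days in DMEM with 2% horse serum. Treated 24 h with compound (10–50 µM), DMSO, or resveratrol 50 µM (positive control). SIRT1 mRNA measured by qRT-PCR (40 cycles, 95/60 °C), GAPDH reference, ΔΔCt vs DMSO. Triplicate; mean ± S.E.M.; one-way ANOVA with Tukey.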"}, "C2C12 [3]": {"test_system": "C2C12", "experiment": "Upregulation of SIRT1 mRNA expression in mouse C2C12 cells at 50 uM measured after 24 hrs by qRT-PCR analysis", "format": "functional, cell-based", "outline": "as §3"}}, "note": "The source made the active and inactive calls. No cut-off for these calls is given here. Where a SMILES comes first, the peptide text is derived from it.", "data": [{"smiles": "CC[C@H](C)[C@@H]1NC(=O)[C@H](CC(C)C)NC(=O)[C@@H]2CCCN2C(=O)[C@@H]2CCCN2C(=O)[C@H](CC(C)C)NC(=O)[C@H](C(C)C)NC(=O)[C@H](C(C)C)NC(=O)[C@@H]2CCCN2C1=O", "note": "(cyclo(IPVVLPPL))", "values": [{"measurement": "Activity", "setting": "Nakaseomyces glabratus", "result": "inactive"}, {"measurement": "Activity", "setting": "[Candida] auris", "result": "inactive"}, {"measurement": "Activity", "setting": "[1]", "result": "inactive"}, {"measurement": "Activity", "setting": "Escherichia coli", "result": "inactive"}, {"measurement": "Activity", "setting": "Staphylococcus aureus", "result": "inactive"}, {"measurement": "Activity", "setting": "Enterococcus faecalis", "result": "inactive"}, {"measurement": "Activity", "setting": "Bacillus subtilis", "result": "inactive"}, {"measurement": "Activity", "setting": "Candida albicans", "result": "inactive"}, {"measurement": "Activity", "setting": "Cryptococcus neoformans", "result": "inactive"}, {"measurement": "Activity", "setting": "Candida parapsilosis", "result": "inactive"}]}, {"smiles": "CC[C@H](C)[C@@H]1NC(=O)[C@H](C(C)C)NC(=O)[C@@H]2CCCN2C(=O)[C@H]([C@@H](C)CC)NC(=O)[C@H](CC(C)C)NC(=O)[C@@H]2CCCN2C(=O)[C@@H]2CCCN2C(=O)[C@H](CC(C)C)NC1=O", "note": "(cyclo(ILPPLIPV))", "values": [{"measurement": "diameter of the inhibition zone (DIZ)", "setting": "Escherichia coli", "result": 9.4, "unit": "mm"}, {"measurement": "fold change (FC)", "setting": "C2C12 [2]", "result": 1.5}, {"measurement": "diameter of the inhibition zone (DIZ)", "setting": "Cryptococcus neoformans", "result": 7.7, "unit": "mm"}]}, {"smiles": "Oc1ccc(/C=C/c2cc(O)cc(O)c2)cc1", "values": [{"measurement": "Activity", "setting": "C2C12 [3]", "result": "Active"}]}]}
